Test results published in ChEMBL document CHEMBL4024770, “Augmentation of Anticancer Drug Efficacy in Murine Hepatocellular Carcinoma Cells by a Peripherally Acting Competitive N-Methyl-d-aspartate (NMDA) Receptor Antagonist” (J Med Chem, 2017).

Legend:
Mus musculus [1] = species on record: Mus musculus; test: Antagonist activity at NMDA receptor in Nras driven p53 deficient mouse HCC cell membranes assessed as Slc2a1 protein expression levels at 10 uM by […] analysis relative to control; parameters: scale not given: the % may be the effect or the level left
In short: (§1)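 Mouse Nras-driven p53−/− HCC cells in DMEM with 10% FBS, exposed 48 h with or without 10 μM antagonist, washed, pelleted and snap-frozen. Crude membrane fraction isolated. 50 μg protein reduced, alkylated, precipitated, then Lys-C digested (3 h, rt) and trypsin digested (1:100, 37°C, 16 h). One unique peptide per transporter quantified by multiplexed SRM/MRM LC-MS/MS against stable isotope-labelled standards. Unpaired two-tailed t-test versus control, n=4.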

[2] = molecular target: Ionotropic glutamate receptor NMDA 1/2D (Rattus norvegicus, UniProt P35439+Q62645); test: Antagonist activity at recombinant rat GluN1a/GluN2D expressed in Xenopus laevis oocytes assessed as inhibition of glycine/glutamate-mediated current responses by two-electrode voltage clamp method; assay type: cell-based
In short: (§2)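 Xenopus oocytes were injected with rat GluN1 and GluN2A–D cRNA (1:2) and recorded 2–6 days later by TEVC at room temperature, −40 mV, in Ba2+-containing recording solution, pH 7.4. Currents were evoked by 100 μM glycine plus glutamate at 2–3× EC50: 10 μM for GluN2A, 3 μM for GluN2B and GluN2C, 1 μM for GluN2D. IC50 from Hill fits per oocyte; Ki estimated.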

Liver [3] = test: AUC (0 to 240 mins) in mouse liver at 10 mg/kg, ip administered as bolus dose by LC-MS/MS analysis; assay type: ADME, organism-based; parameters: dose 10 mg/kg, time < 4 hr, route intraperitoneal; settings: in vivo, 4 h
In short: (§3)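 Adult male mice (25 ± 5 g) given a single 10 mg/kg i.p. bolus, prepared as a 5.0 mM solution in 0.9% NaCl. Animals were decapitated at five time points between 10 and 240 min. Plasma was precipitated with acetonitrile containing internal standard. Brain and liver were homogenized in water (1:3) and precipitated the same way. Analysis by LC-MS/MS, with AUC0–240, Cmax, tmax, t½β and liver/plasma ratio derived from the concentration-time data.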

Mus musculus [4] = species on record: Mus musculus; test: Antagonist activity at NMDA receptor in Nras driven p53 deficient mouse HCC cell membranes assessed as decrease in Slc7a5 protein expression levels by measuring [14C]-L-leucine accumulation at 10 uM preincubated for 24 hrs followed by compound wash out and addition of [14C]-L-leucine measured after 5 mins by scintillation counting method relative to control; parameters: scale not given: the % may be the effect or the level left
In short: (§4)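 Nras p53−/− HCC cells (1 × 10⁵/well) were pretreated 24 h with or without 10 μM. They were then washed 3× in warm HBSS (choline chloride, pH 7.4) and incubated at 37 °C with probe in HBSS. Incubation was 30 min for [3H]-digoxin, 20 μM fluorescein or 10 μM sorafenib, and 5 min for [14C]-L-leucine or [14C]-D-glucose. Cells were washed ice-cold and lysed in 0.1 M NaOH. Read-out was scintillation, fluorescence or LC-MS/MS, normalized to protein.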

[5] = Displacement of [3H]-AMPA from AMPA receptor in Sprague-Dawley rat brain synaptosomes after 30 mins by scintillation counting method; assay type: subcellular
Mus musculus [6] = species on record: Mus musculus; test: Antagonist activity at NMDA receptor in Nras driven p53 deficient mouse HCC cell membranes assessed as PGE2 levels at 100 uM after 24 hrs by LC-MS/MS method relative to control; parameters: scale not given: the % may be the effect or the level left
In short: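 Nras-driven p53−/− mouse HCC cells in DMEM/10% FBS were incubated 24 h with or without 100 μM compound. This was done without LPS and with LPS (2.5 μg/mL) in the growth medium. Cells were washed with ice-cold HBSS and lysed in acetonitrile on ice. PGE2 in the lysates was quantified by LC-MS/MS and expressed as % of control. Mean ± SEM, n=3; one-way ANOVA/Tukey.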

Mus musculus [7] = species on record: Mus musculus; test: Antagonist activity at NMDA receptor in Nras driven p53 deficient mouse HCC cell membranes assessed as Abcg2 protein expression levels at 10 uM by […] analysis relative to control; parameters: scale not given: the % may be the effect or the level left; in short: as §1
[8] = molecular target: Glutamate NMDA receptor; Grin1/Grin2a (Rattus norvegicus, UniProt P35439+Q00959); test: Antagonist activity at recombinant rat GluN1a/GluN2A expressed in Xenopus laevis oocytes assessed as inhibition of glycine/glutamate-mediated current responses by two-electrode voltage clamp method; assay type: cell-based; in short: as §2
Mus musculus [9] = species on record: Mus musculus; test: Antagonist activity at NMDA receptor in Nras driven p53 deficient mouse HCC cell membranes assessed as Abcc4 protein expression levels at 10 uM by […] analysis relative to control; parameters: scale not given: the % may be the effect or the level left; in short: as §1
Liver [10] = test: Tmax in mouse liver at 10 mg/kg, ip administered as bolus dose by LC-MS/MS analysis; assay type: ADME, organism-based; settings: in vivo; in short: as §3
[11] = Displacement of [3H]-CGP-39653 from NMDA receptor in Sprague-Dawley rat brain synaptosomes after 60 mins by scintillation counting method; assay type: subcellular
Liver [12] = test: Cmax in mouse liver at 10 mg/kg, ip administered as bolus dose by LC-MS/MS analysis; assay type: ADME, organism-based; parameters: dose 10 mg/kg, route intraperitoneal; settings: in vivo; in short: as §3
Mus musculus [13] = species on record: Mus musculus; test: Antagonist activity at NMDA receptor in Nras driven p53 deficient mouse HCC cell membranes assessed as decrease in Abcb1/Abcg2 protein expression levels by measuring sorafenib accumulation at 10 uM preincubated for 24 hrs followed by compound wash out and addition of sorafenib measured after 30 mins by LC/MS-MS method relative to control; parameters: scale not given: the % may be the effect or the level left; in short: as §4
Plasma [14] = test: AUC (0 to 240 mins) in mouse plasma at 10 mg/kg, ip administered as bolus dose by LC-MS/MS analysis; assay type: ADME, organism-based; parameters: time < 4 hr, dose 10 mg/kg, route intraperitoneal; settings: in vivo, 4 h; in short: as §3
Brain [15] = test: Cmax in mouse brain at 10 mg/kg, ip administered as bolus dose measured at 30 mins by LC-MS/MS analysis; assay type: ADME, organism-based; parameters: dose 10 mg/kg, route intraperitoneal; settings: in vivo, 0.5 h; in short: as §3
Mus musculus [16] = species on record: Mus musculus; test: Antagonist activity at NMDA receptor in Nras driven p53 deficient mouse HCC cell membranes assessed as potentiation of 1 uM sorafenib-mediated antiproliferative activity by measuring cell viability at 100 uM after 72 hrs by resazurin assay (reference value: […] +/- […]%)
Brain [17] = test: Drug uptake in mouse brain at 100 uM administered via perfusion; settings: in vivo, other
Plasma [18] = test: Cmax in mouse plasma at 10 mg/kg, ip administered as bolus dose by LC-MS/MS analysis; assay type: ADME, organism-based; parameters: dose 10 mg/kg, route intraperitoneal; settings: in vivo; in short: as §3
[19] = Displacement of [3H]-KA from KA receptor in Sprague-Dawley rat brain synaptosomes after 60 mins by scintillation counting method; assay type: subcellular
[20] = molecular target: Glutamate NMDA receptor; Grin1/Grin2c (Rattus norvegicus, UniProt P35439+Q00961); test: Antagonist activity at recombinant rat GluN1a/GluN2C expressed in Xenopus laevis oocytes assessed as inhibition of glycine/glutamate-mediated current responses by two-electrode voltage clamp method; assay type: cell-based; in short: as §2
Brain [21] = test: AUC (0 to 240 mins) in mouse brain at 10 mg/kg, ip administered as bolus dose by LC-MS/MS analysis; assay type: ADME, organism-based; parameters: dose 10 mg/kg, time < 4 hr, route intraperitoneal; settings: in vivo, 4 h; in short: as §3
Mus musculus [22] = species on record: Mus musculus; test: Antagonist activity at NMDA receptor in Nras driven p53 deficient mouse HCC cell membranes assessed as Abcb1 protein expression levels at 10 uM by […] analysis relative to control; parameters: scale not given: the % may be the effect or the level left; in short: as §1
Plasma [23] = test: Tmax in mouse plasma at 10 mg/kg, ip administered as bolus dose by LC-MS/MS analysis; assay type: ADME, organism-based; settings: in vivo; in short: as §3

Glutamate NMDA receptor; Grin1/Grin2c, sequence (Q00961 whole entry, other chains not shown): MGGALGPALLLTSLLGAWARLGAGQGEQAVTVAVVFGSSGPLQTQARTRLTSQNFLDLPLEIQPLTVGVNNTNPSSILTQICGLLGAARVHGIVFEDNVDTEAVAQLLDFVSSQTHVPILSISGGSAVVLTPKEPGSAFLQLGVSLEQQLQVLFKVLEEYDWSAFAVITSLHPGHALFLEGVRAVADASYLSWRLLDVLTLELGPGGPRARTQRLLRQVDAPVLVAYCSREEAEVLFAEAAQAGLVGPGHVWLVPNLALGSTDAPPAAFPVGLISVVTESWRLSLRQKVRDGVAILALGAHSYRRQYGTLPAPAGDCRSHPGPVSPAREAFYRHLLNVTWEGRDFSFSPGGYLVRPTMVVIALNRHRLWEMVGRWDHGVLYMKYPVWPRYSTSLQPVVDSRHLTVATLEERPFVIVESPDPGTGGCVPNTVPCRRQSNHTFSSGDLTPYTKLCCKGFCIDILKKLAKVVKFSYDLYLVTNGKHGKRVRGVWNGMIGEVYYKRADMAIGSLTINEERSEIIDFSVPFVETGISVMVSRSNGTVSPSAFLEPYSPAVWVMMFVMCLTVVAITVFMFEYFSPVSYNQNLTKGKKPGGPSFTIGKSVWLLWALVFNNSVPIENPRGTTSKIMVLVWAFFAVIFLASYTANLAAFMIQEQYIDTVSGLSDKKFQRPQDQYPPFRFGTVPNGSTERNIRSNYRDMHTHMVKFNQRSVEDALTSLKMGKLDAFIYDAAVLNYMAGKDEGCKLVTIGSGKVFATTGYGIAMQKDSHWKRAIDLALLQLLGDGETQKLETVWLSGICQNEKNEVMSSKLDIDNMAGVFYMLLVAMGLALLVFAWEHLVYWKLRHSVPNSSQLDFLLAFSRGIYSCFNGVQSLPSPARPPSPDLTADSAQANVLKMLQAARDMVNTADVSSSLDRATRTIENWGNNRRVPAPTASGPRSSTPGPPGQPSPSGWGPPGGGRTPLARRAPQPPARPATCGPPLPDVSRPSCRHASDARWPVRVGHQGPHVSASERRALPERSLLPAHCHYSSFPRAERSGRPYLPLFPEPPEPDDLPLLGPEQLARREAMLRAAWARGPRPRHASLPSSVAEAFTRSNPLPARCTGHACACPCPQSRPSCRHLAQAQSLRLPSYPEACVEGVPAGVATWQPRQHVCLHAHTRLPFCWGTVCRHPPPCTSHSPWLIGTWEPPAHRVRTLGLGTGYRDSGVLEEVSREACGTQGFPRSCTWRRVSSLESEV
Glutamate NMDA receptor; Grin1/Grin2a, sequence (Q00959 whole entry, other chains not shown): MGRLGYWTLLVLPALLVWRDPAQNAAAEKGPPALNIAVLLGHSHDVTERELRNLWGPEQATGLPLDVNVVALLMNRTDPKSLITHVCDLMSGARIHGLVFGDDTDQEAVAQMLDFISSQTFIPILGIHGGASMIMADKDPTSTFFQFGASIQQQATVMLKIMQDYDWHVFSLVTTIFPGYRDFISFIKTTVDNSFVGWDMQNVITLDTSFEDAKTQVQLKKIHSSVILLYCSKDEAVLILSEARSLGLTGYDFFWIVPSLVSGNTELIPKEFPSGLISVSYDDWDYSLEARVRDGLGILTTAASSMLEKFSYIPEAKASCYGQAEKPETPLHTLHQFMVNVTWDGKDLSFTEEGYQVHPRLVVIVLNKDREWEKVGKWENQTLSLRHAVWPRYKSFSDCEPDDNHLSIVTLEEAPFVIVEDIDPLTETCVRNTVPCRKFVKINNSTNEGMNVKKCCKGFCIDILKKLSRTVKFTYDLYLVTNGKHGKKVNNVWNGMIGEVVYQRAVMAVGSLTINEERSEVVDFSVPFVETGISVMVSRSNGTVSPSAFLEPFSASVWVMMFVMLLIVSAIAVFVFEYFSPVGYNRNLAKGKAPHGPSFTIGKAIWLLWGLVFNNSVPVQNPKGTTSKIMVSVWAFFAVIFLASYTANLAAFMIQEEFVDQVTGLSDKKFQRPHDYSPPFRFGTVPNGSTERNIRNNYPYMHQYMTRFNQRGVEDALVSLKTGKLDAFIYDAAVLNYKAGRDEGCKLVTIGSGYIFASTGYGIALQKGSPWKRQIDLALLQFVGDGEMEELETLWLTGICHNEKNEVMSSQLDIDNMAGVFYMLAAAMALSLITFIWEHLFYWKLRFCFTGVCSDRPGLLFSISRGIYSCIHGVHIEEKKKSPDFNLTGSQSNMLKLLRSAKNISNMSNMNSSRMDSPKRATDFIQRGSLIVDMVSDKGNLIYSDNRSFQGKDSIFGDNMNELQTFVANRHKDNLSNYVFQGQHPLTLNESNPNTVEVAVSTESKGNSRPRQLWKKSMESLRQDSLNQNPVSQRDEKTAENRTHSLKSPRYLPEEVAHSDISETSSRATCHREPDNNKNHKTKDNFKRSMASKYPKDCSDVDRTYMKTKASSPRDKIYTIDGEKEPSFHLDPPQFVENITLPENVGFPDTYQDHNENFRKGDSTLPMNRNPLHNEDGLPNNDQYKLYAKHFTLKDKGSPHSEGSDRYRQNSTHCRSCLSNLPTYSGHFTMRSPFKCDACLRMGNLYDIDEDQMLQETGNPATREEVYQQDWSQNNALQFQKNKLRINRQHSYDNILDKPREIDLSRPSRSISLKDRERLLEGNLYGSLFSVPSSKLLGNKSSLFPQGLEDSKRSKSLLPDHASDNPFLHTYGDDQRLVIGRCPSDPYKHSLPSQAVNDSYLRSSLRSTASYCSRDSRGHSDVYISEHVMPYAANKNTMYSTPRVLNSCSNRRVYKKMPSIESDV
Ionotropic glutamate receptor NMDA 1/2D, sequence (Q62645 whole entry, other chains not shown): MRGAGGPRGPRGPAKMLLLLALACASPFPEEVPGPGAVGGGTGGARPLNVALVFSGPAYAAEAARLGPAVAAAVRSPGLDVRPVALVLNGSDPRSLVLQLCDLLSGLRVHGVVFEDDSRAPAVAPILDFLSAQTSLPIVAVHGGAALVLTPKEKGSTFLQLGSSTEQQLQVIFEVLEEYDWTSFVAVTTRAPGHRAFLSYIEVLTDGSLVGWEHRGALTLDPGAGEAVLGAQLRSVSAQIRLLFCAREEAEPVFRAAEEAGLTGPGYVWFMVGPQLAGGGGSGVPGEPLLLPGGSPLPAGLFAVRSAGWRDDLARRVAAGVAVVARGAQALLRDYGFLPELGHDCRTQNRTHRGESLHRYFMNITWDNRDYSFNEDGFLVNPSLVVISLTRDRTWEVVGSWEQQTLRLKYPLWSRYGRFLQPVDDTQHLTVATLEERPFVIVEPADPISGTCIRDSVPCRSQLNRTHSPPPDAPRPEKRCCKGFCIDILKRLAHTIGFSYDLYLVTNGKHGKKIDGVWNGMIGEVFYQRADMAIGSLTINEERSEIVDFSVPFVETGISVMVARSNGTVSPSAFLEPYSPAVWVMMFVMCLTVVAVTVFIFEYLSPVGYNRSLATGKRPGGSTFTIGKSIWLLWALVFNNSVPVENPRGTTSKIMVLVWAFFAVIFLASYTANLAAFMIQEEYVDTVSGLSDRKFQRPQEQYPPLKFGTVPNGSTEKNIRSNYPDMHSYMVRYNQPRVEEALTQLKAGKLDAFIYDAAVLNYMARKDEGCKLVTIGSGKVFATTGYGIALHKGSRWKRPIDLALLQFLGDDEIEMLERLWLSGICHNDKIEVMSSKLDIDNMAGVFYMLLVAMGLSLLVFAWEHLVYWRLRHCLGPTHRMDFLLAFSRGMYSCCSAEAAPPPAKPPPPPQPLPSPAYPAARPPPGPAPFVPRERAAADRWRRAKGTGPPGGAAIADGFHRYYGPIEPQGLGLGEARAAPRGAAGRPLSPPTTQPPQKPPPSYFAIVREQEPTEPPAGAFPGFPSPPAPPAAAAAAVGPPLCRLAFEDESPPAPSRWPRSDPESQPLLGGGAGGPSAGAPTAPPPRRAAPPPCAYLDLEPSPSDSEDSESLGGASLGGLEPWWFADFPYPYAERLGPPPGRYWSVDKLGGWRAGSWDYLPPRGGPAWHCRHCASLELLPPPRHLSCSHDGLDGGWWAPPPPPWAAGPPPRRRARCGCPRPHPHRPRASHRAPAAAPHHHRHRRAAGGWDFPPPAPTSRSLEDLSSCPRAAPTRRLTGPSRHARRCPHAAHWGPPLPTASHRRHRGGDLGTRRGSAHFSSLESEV

Cl.O=C(O)c1cc([C@H]2CCN[C@@H]2C(=O)O)ccc1Cl
Activity (Mus musculus [1]): 42% | IC50 [2]: 170 µM | Ki [2]: 41 µM | AUC (Liver [3]): 575 nmol·min/g | Activity (Mus musculus [4]): 81% | IC50 [5]: > 100 µM | Activity (Mus musculus [6]): 48% | Activity (Mus musculus [7]): 34% | IC50 [8]: 15 µM | Ki [8]: 4.7 µM | Activity (Mus musculus [9]): 14% | Tmax (Liver [10]): 30 min | Ki [11]: 630 nM | pKi [11]: 6.22 | Cmax (Liver [12]): 8.7 nmol/g | Activity (Mus musculus [13]): 152% | AUC (Plasma [14]): 3020 nmol·min/g | Cmax (Brain [15]): 0.3 nmol/g | Activity (Mus musculus [16]): 33% | Drug uptake (Brain [17]): 5 pmol/g | Cmax (Plasma [18]): 43.4 nmol/g | IC50 [19]: > 100 µM | IC50 [20]: 110 µM | Ki [20]: 24 µM | AUC (Brain [21]): 13 nmol·min/g | Activity (Mus musculus [22]): 39% | Tmax (Plasma [23]): 15 min
